Experiment [1] has as its system Mus musculus. Kind of experiment: Antiinflammatory activity in histamine-induced paw edema in Balb/c mouse assessed as inhibition of paw edema at 100 mg/kg, ip administered 1 hr prior to histamine challenge and measured after 5 hrs. Format: functional, organism-based. Particulars: time 6.0 hrs. The method, boiled down:
(§1)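 BALB/c mice of either sex (30–35 g), 8 per group, dosed i.p. with 10% DMSO, reference drug or compound (100 mg/kg). After 1 h, subplantar irritant: PGE2 0.01 µg/ml, bradykinin 20 µg/ml, histamine 0.1 ml of 1 mg/ml, or leukotriene 10 µg/ml.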

The test system of experiment [2] is Mus musculus. The experiment is described as follows: Antiinflammatory activity in PGE2-induced paw edema in Balb/c mouse assessed as inhibition of paw edema at 100 mg/kg, ip administered 1 hr prior to PGE2 challenge and measured up to 5 hrs relative to control. Type of experiment: functional. The following applies: time 2-6 hrs. A digest of the protocol: as §1

For experiment [3], the system named is Mus musculus. Kind of experiment: Antiinflammatory activity in histamine-induced paw edema in Balb/c mouse assessed as inhibition of paw edema at 100 mg/kg, ip administered 1 hr prior to histamine challenge and measured after 4 hrs relative to control. Type of experiment: functional. The following applies: time 5 hrs. A digest of the protocol: as §1
Experiment [4] deals with Mus musculus. Kind of experiment: Antiinflammatory activity in PGE2-induced paw edema in Balb/c mouse assessed as inhibition of paw edema at 100 mg/kg, ip administered 1 hr prior to PGE2 challenge and measured after 1 hr relative to control. Type of experiment: functional. Particulars: time 2 hrs. A digest of the protocol: as §1
Experiment [5] concerns Mus musculus. Kind of experiment: Antiinflammatory activity in PGE2-induced paw edema in Balb/c mouse assessed as inhibition of paw edema at 100 mg/kg, ip administered 1 hr prior to PGE2 challenge and measured after 4 hrs relative to control. Type of experiment: functional. The following applies: time 5 hrs. The method, boiled down: as §1
Experiment [6] has as its system Mus musculus. Kind of experiment: Antiinflammatory activity in PGE2-induced paw edema in Balb/c mouse assessed as inhibition of paw edema at 100 mg/kg, ip administered 1 hr prior to PGE2 challenge and measured after 5 hrs. Format: functional, organism-based. Particulars: time 6.0 hrs. A digest of the protocol: as §1
Experiment [7] has as its system Mus musculus. Kind of experiment: Antiinflammatory activity in leukotriene-induced paw edema in Balb/c mouse assessed as inhibition of paw edema at 100 mg/kg, ip administered 1 hr prior to leukotriene challenge and measured after 2 hrs relative to control. Format: functional. The following applies: time 3 hrs. The method, boiled down:
as §1

Usually inhibition in vivo stands for the change of the read-out against control, counted positive when it falls.

Activity calls are given as the source filed them. The rule behind the calls is not given here.

Consider `Cc1ccc(C(=O)CC2CC(=O)N(c3ccc(S(N)(=O)=O)cc3)C2=O)cc1` (configuration not stated), for which the inhibition entry in the experiment with Mus musculus [1] is “Active”. Moreover, the inhibition in vivo at 100 mg/kg with Mus musculus [2] was found to be 61.6%.

With `O=C1CCCCC1C1CC(=O)N(Cc2ccccc2)C1=O` (configuration not stated), the inhibition in vivo at 100 mg/kg was found to be 17.1% in the experiment on Mus musculus [3], 50.5% with Mus musculus [4], 64.6% in the experiment with Mus musculus [5] and 60.1% with Mus musculus [7]. Besides, the inhibition entry in the experiment with Mus musculus [6] is “Active”.

For the origin of these results see ChEMBL document CHEMBL4715833, “Design, synthesis, in-vitro, in-vivo and in-silico studies of pyrrolidine-2,5-dione derivatives as multitarget anti-inflammatory agents” (Eur J Med Chem, 2020).
